# Assays:
# [1] = system: Human immunodeficiency virus 1; assay: Antiviral activity against HIV1 isolate 211 harboring reverse transcriptase D67N/K70R/T215F/K219E/M184V mutant gene by phenosense assay; format: functional, organism-based; settings: Human immunodeficiency virus 1, isolate 211
# Summary of the method: (§1)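 PhenoSense HIV recombinant virus assay: patient-derived HIV-1 with major NRTI resistance mutations tested against increasing drug concentrations to give inhibition curves. EC50 is the concentration giving 50% inhibition. Fold change is the test recombinant EC50 divided by the EC50 of a drug-sensitive wild-type reference virus. Panel of 30 NRTI-resistant isolates plus two wild-type viruses.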
# [2] = system: Human immunodeficiency virus 1; assay: Antiviral activity against HIV1 isolate 200 harboring reverse transcriptase M41L/L210W/T215Y mutant gene by phenosense assay; format: functional, organism-based; settings: Human immunodeficiency virus 1, isolate 200
# Summary of the method: (§2)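 Recombinant-virus PhenoSense HIV assay run on a panel of 30 NRTI-resistant HIV-1 mutants and two wild-type viruses. Each virus is tested across increasing drug concentrations to give an inhibition curve and EC50. Fold change is the test recombinant EC50 divided by the EC50 of the drug-sensitive wild-type reference virus.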
# [3] = system: Human immunodeficiency virus 1; assay: Antiviral activity against HIV1 isolate 067 harboring reverse transcriptase A62V/D67G/T69SVG/V75I/T215I mutant gene by phenosense assay; format: functional, organism-based; settings: Human immunodeficiency virus 1, isolate 067; summary of the method: as §2
# [4] = system: Human immunodeficiency virus 1; assay: Antiviral activity against HIV1 isolate 180 harboring reverse transcriptase K65R mutant gene obtained as site-directed mutant of NL4-3 by phenosense assay relative to wild type; format: functional; summary of the method: as §2
# [5] = system: Human immunodeficiency virus 1; assay: Antiviral activity against HIV1 isolate 063 harboring reverse transcriptase M41L/D67N/K70R/M184V/L210W/T215Y/K219E mutant gene by phenosense assay relative to wild type; format: functional; summary of the method: as §2
# [6] = system: Human immunodeficiency virus 1; assay: Antiviral activity against HIV1 isolate 066 harboring reverse transcriptase 184V mutant gene by phenosense assay relative to wild type; format: functional; summary of the method: as §2
# [7] = system: Human immunodeficiency virus 1; assay: Antiviral activity against HIV1 isolate 215 harboring reverse transcriptase D67N/K70E mutant gene by phenosense assay; format: functional, organism-based; settings: Human immunodeficiency virus 1, isolate 215; summary of the method: as §1
# [8] = system: Human immunodeficiency virus 1; assay: Antiviral activity against HIV1 isolate 063 harboring reverse transcriptase M41L/D67N/K70R/M184V/L210W/T215Y/K219E mutant gene by phenosense assay; format: functional, organism-based; settings: Human immunodeficiency virus 1, isolate 063; summary of the method: as §2
# [9] = system: Human immunodeficiency virus 1; assay: Antiviral activity against HIV1 isolate 160 harboring reverse transcriptase S68G/V75(I/T)/F77L/Y115F/F116Y /Q151M mutant gene by phenosense assay relative to wild type; format: functional; summary of the method: as §2
# [10] = system: Human immunodeficiency virus 1; assay: Antiviral activity against HIV1 isolate 157 harboring reverse transcriptase L74V/M184V mutant gene by phenosense assay relative to wild type; format: functional; summary of the method: as §2
# [11] = system: Human immunodeficiency virus 1; assay: Antiviral activity against HIV1 isolate 061 harboring reverse transcriptase M41L/D67N/K70R/M184V/L210W/T215Y/K219E mutant gene by phenosense assay; format: functional, organism-based; settings: Human immunodeficiency virus 1, isolate 061; summary of the method: as §2
# [12] = system: Human immunodeficiency virus 1; assay: Antiviral activity against HIV1 isolate 203 harboring reverse transcriptase M41L/L210W/T215Y/M184V mutant gene by phenosense assay relative to wild type; format: functional; summary of the method: as §1
# [13] = system: Human immunodeficiency virus 1; assay: Antiviral activity against HIV1 isolate 203 harboring reverse transcriptase M41L/L210W/T215Y/M184V mutant gene by phenosense assay; format: functional, organism-based; settings: Human immunodeficiency virus 1, isolate 203; summary of the method: as §1
# [14] = system: Human immunodeficiency virus 1; assay: Antiviral activity against HIV1 isolate 166 harboring reverse transcriptase L74V mutant gene obtained as site-directed mutant of NL4-3 by phenosense assay relative to wild type; format: functional; summary of the method: as §2
# [15] = system: Human immunodeficiency virus 1; assay: Antiviral activity against HIV1 isolate 217 harboring reverse transcriptase D67N/K70E/M184V mutant gene by phenosense assay; format: functional, organism-based; settings: Human immunodeficiency virus 1, isolate 217; summary of the method: as §1
# [16] = system: Human immunodeficiency virus 1; assay: Antiviral activity against HIV1 isolate 058 harboring reverse transcriptase M41L/D67N/K70R/L210W/T215F/K219Q mutant gene by phenosense assay; format: functional, organism-based; settings: Human immunodeficiency virus 1, isolate 058; summary of the method: as §2
# [17] = system: Human immunodeficiency virus 1; assay: Antiviral activity against HIV1 isolate 206 harboring reverse transcriptase D67N/K70R mutant gene by phenosense assay relative to wild type; format: functional; summary of the method: as §1
# [18] = system: Human immunodeficiency virus 1; assay: Antiviral activity against HIV1 isolate 185 harboring reverse transcriptase T215Y mutant gene by phenosense assay; format: functional, organism-based; settings: Human immunodeficiency virus 1, isolate 185; summary of the method: as §2
# [19] = system: Human immunodeficiency virus 1; assay: Antiviral activity against HIV1 isolate 153 harboring reverse transcriptase L74V mutant gene by phenosense assay; format: functional, organism-based; settings: Human immunodeficiency virus 1, isolate 153; summary of the method: as §2
# [20] = system: Human immunodeficiency virus 1; assay: Antiviral activity against HIV1 isolate 185 harboring reverse transcriptase T215Y mutant gene by phenosense assay relative to wild type; format: functional; summary of the method: as §2
# [21] = system: Human immunodeficiency virus 1; assay: Antiviral activity against HIV1 isolate 153 harboring reverse transcriptase L74V mutant gene by phenosense assay relative to wild type; format: functional; summary of the method: as §2
# [22] = system: Human immunodeficiency virus 1; assay: Antiviral activity against HIV1 isolate 058 harboring reverse transcriptase M41L/D67N/K70R/L210W/T215F/K219Q mutant gene by phenosense assay relative to wild type; format: functional; summary of the method: as §2
# [23] = system: Human immunodeficiency virus 1; assay: Antiviral activity against HIV1 isolate 180 harboring reverse transcriptase K65R mutant gene obtained as site-directed mutant of NL4-3 by phenosense assay; format: functional, organism-based; settings: Human immunodeficiency virus 1, isolate 180; summary of the method: as §2
# [24] = system: Human immunodeficiency virus 1; assay: Antiviral activity against HIV1 isolate 192 harboring reverse transcriptase M41L/T215Y mutant gene by phenosense assay; format: functional, organism-based; settings: Human immunodeficiency virus 1, isolate 192; summary of the method: as §2
# [25] = system: Human immunodeficiency virus 1; assay: Antiviral activity against HIV1 isolate 201 harboring reverse transcriptase M41L/L210W/T215Y mutant gene by phenosense assay; format: functional, organism-based; settings: Human immunodeficiency virus 1, isolate 201; summary of the method: as §2
# [26] = system: Human immunodeficiency virus 1; assay: Antiviral activity against HIV1 isolate 162 harboring reverse transcriptase A62V/V75I/F77L/Y115F/F116Y/Q151M/M184V mutant gene by phenosense assay relative to wild type; format: functional; summary of the method: as §2
# [27] = system: Human immunodeficiency virus 1; assay: Antiviral activity against HIV1 isolate 061 harboring reverse transcriptase M41L/D67N/K70R/M184V/L210W/T215Y/K219E mutant gene by phenosense assay relative to wild type; format: functional; summary of the method: as §2
# [28] = system: Human immunodeficiency virus 1; assay: Antiviral activity against HIV1 isolate 160 harboring reverse transcriptase S68G/V75(I/T)/F77L/Y115F/F116Y /Q151M mutant gene by phenosense assay; format: functional, organism-based; settings: Human immunodeficiency virus 1, isolate 160; summary of the method: as §2
# [29] = system: Human immunodeficiency virus 1; assay: Antiviral activity against HIV1 isolate 188 harboring reverse transcriptase T215Y/M184V mutant gene by phenosense assay; format: functional, organism-based; settings: Human immunodeficiency virus 1, isolate 188; summary of the method: as §2
# [30] = system: Human immunodeficiency virus 1; assay: Antiviral activity against HIV1 isolate 201 harboring reverse transcriptase M41L/L210W/T215Y mutant gene by phenosense assay relative to wild type; format: functional; summary of the method: as §1
# [31] = system: Human immunodeficiency virus 1; assay: Antiviral activity against HIV1 isolate 157 harboring reverse transcriptase L74V/M184V mutant gene by phenosense assay; format: functional, organism-based; settings: Human immunodeficiency virus 1, isolate 157; summary of the method: as §2
# [32] = system: Human immunodeficiency virus 1; assay: Antiviral activity against HIV1 isolate 057 expressing wild type reverse transcriptase gene by phenosense assay; format: functional, organism-based; settings: Human immunodeficiency virus 1, isolate 057
# Summary of the method: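 In the PhenoSense recombinant virus assay, virus was tested against increasing drug concentrations. EC50 came from the inhibition curve and was compared with a drug-sensitive reference virus.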
# [33] = system: Human immunodeficiency virus 1; assay: Antiviral activity against HIV1 isolate 066 harboring reverse transcriptase 184V mutant gene by phenosense assay; format: functional, organism-based; settings: Human immunodeficiency virus 1, isolate 066; summary of the method: as §2
# [34] = system: Human immunodeficiency virus 1; assay: Antiviral activity against HIV1 isolate 071 harboring reverse transcriptase 65R/S68N/184V mutant gene by phenosense assay relative to wild type; format: functional; summary of the method: as §2
# [35] = system: Human immunodeficiency virus 1; assay: Antiviral activity against HIV1 isolate 069 harboring reverse transcriptase D67E/T69SSG/V75M/M184V/L210W/T215Y mutant gene by phenosense assay relative to wild type; format: functional; summary of the method: as §2
SMILES,EC50 [1],EC50 [2],EC50 [3],fold change (FC) [4],fold change (FC) [5],fold change (FC) [6],EC50 [7],EC50 [8],fold change (FC) [9],fold change (FC) [10],EC50 [11],fold change (FC) [12],EC50 [13],fold change (FC) [14],EC50 [15],EC50 [16],fold change (FC) [17],EC50 [18],EC50 [19],fold change (FC) [20],further results
C[C@H](Cn1cnc2c(N)ncnc21)OCP(=O)(O)O [TENOFOVIR ANHYDROUS],700 nM,2200 nM,17000 nM,2,2.2,0.69,740 nM,1700 nM,2.3,0.29,2000 nM,0.97,750 nM,0.69,500 nM,2700 nM,2.6,1800 nM,480 nM,2.4,fold change (FC) [21]: 0.62; fold change (FC) [22]: 3.5; EC50 [23]: 1600 nM; EC50 [24]: 1400 nM; EC50 [25]: 2300 nM; fold change (FC) [26]: 1.4; fold change (FC) [27]: 2.2; EC50 [28]: 1700 nM; EC50 [29]: 620 nM; fold change (FC) [30]: 3; EC50 [31]: 230 nM; EC50 [32]: 650 nM; EC50 [33]: 530 nM; fold change (FC) [34]: 1.2; fold change (FC) [35]: 4.7
CCCCCCCCCCCCCCCCOCCCOP(=O)(O)CO[C@H](C)Cn1cnc2c(N)ncnc21 [TENOFOVIR EXALIDEX],1.9 nM,6 nM,57 nM,2.6,2.8,0.73,2.1 nM,5.2 nM,2,0.36,6.1 nM,1,1.9 nM,0.8,1.5 nM,8.5 nM,3,5 nM,1.2 nM,2.7,fold change (FC) [21]: 0.66; fold change (FC) [22]: 4.6; EC50 [23]: 4.7 nM; EC50 [24]: 3.9 nM; EC50 [25]: 6.6 nM; fold change (FC) [26]: 1.6; fold change (FC) [27]: 2.1; EC50 [28]: 3.7 nM; EC50 [29]: 1.7 nM; fold change (FC) [30]: 3.5; EC50 [31]: 0.66 nM; EC50 [32]: 1.6 nM; EC50 [33]: 1.4 nM; fold change (FC) [34]: 1.5; fold change (FC) [35]: 6.1
Cc1cn([C@H]2C[C@H](N=[N+]=[N-])[C@@H](CO)O2)c(=O)[nH]c1=O [ZIDOVUDINE],190 nM,2700 nM,> 25000 nM,0.51,59,0.63,6 nM,1600 nM,93,0.22,2200 nM,3.2,87 nM,0.5,4 nM,9600 nM,28,1000 nM,11 nM,38,fold change (FC) [21]: 0.41; fold change (FC) [22]: 350; EC50 [23]: 14 nM; EC50 [24]: 560 nM; EC50 [25]: 2700 nM; fold change (FC) [26]: 150; fold change (FC) [27]: 58; EC50 [28]: 2500 nM; EC50 [29]: 71 nM; fold change (FC) [30]: 98; EC50 [31]: 6 nM; EC50 [32]: 17 nM; EC50 [33]: 17 nM; fold change (FC) [34]: 0.41; fold change (FC) [35]: 320
